Test results taken from ChEMBL document CHEMBL4033643, “Synthesis and in vitro antitumour activity of crassalactone D, its stereoisomers and novel cinnamic ester derivatives” (Eur J Med Chem, 2017).
Calls of active or inactive are those of the source. No cut-off for these calls is given here.

Assays:
K562 [1] = assay: Cell cycle arrest in human K562 cells assessed as total cell levels at G2/M phase at IC50 after 72 hrs by propidium iodide staining based flow cytometry (reference value: 14.31%); assay type: functional
K562 [2] = assay: Cell cycle arrest in human K562 cells assessed as accumulation at G0/G1 phase at IC50 after 72 hrs by propidium iodide staining based flow cytometry (reference value: 38.48%); assay type: functional
MCF7 = assay: Cytotoxicity against human MCF7 cells assessed as reduction in cell viability after 72 hrs by MTT assay; assay type: functional, cell-based; settings: MCF7, 72 h
K562 [3] = assay: Cell cycle arrest in human K562 cells assessed as total cell levels at G0/G1 phase at IC50 after 72 hrs by propidium iodide staining based flow cytometry (reference value: 39.97%); assay type: functional
K562 [4] = assay: Cell cycle arrest in human K562 cells assessed as accumulation at sub G1 phase at IC50 after 72 hrs by propidium iodide staining based flow cytometry (reference value: 1.48%); assay type: functional
K562 [5] = assay: Cell cycle arrest in human K562 cells assessed as accumulation at S phase at IC50 after 72 hrs by propidium iodide staining based flow cytometry (reference value: 41.03%); assay type: functional
K562 [6] = assay: Induction of apoptosis in human K562 cells assessed as gated early apoptotic cells by Annexin V-FITC/propidium iodide staining based flow cytometry (reference value: 3.18%); assay type: functional
MRC5 = assay: Cytotoxicity against human MRC5 cells assessed as reduction in cell viability after 72 hrs by MTT assay; assay type: cell-based; settings: MRC5, 72 h
Raji = assay: Cytotoxicity against human Raji cells assessed as reduction in cell viability after 72 hrs by MTT assay; assay type: functional, cell-based
Jurkat = assay: Cytotoxicity against human Jurkat cells assessed as reduction in cell viability after 72 hrs by MTT assay; assay type: functional, cell-based
K562 [7] = assay: Cell cycle arrest in human K562 cells assessed as total cell levels at M4 phase at IC50 after 72 hrs by propidium iodide staining based flow cytometry (reference value: 0.50%); assay type: functional
K562 [8] = assay: Induction of apoptosis in human K562 cells assessed as total early apoptotic cells by Annexin V-FITC/propidium iodide staining based flow cytometry (reference value: 3.07%); assay type: functional
K562 [9] = assay: Induction of apoptosis in human K562 cells assessed as total late apoptotic cells by Annexin V-FITC/propidium iodide staining based flow cytometry (reference value: 0.77%); assay type: functional
HeLa = assay: Cytotoxicity against human HeLa cells assessed as reduction in cell viability after 72 hrs by MTT assay; assay type: functional, cell-based
MDA-MB-231 = assay: Cytotoxicity against human MDA-MB-231 cells assessed as reduction in cell viability after 72 hrs by MTT assay; assay type: functional, cell-based; settings: MDA-MB-231, 72 h
K562 [10] = assay: Induction of apoptosis in human K562 cells assessed as increase in Bax expression level by Western blot analysis; assay type: functional, cell-based
How it was run: (§1)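 Western blot of treated K562 cells for Bcl-2, Bax, activated caspase 3 and cleaved PARP (85 kDa fragment). Blots developed by ECL, with band expression quantified by densitometry against an untreated control sample.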

K562 [11] = assay: Induction of apoptosis in human K562 cells assessed as specific apoptosis by Annexin V-FITC/propidium iodide staining based flow cytometry; assay type: functional; set-up: concentration or dose not given beside the values
HL-60 = assay: Cytotoxicity against human HL60 cells assessed as reduction in cell viability after 72 hrs by MTT assay; assay type: functional, cell-based; settings: HL-60, 72 h
K562 [12] = assay: Cell cycle arrest in human K562 cells assessed as accumulation at G2/M phase at IC50 after 72 hrs by propidium iodide staining based flow cytometry (reference value: 19.01%); assay type: functional
K562 [13] = assay: Induction of apoptosis in human K562 cells assessed as gated necrotic cells by Annexin V-FITC/propidium iodide staining based flow cytometry (reference value: 0.24%); assay type: functional
K562 [14] = assay: Induction of apoptosis in human K562 cells assessed as decrease in Bcl-2 expression level by Western blot analysis; assay type: functional, cell-based; how it was run: as §1
A549 = assay: Cytotoxicity against human A549 cells assessed as reduction in cell viability after 72 hrs by MTT assay; assay type: functional, cell-based; settings: A549, 72 h
K562 [15] = assay: Induction of apoptosis in human K562 cells assessed as specific necrosis by Annexin V-FITC/propidium iodide staining based flow cytometry; assay type: functional; set-up: concentration or dose not given beside the values
K562 [16] = assay: Induction of apoptosis in human K562 cells assessed as gated viable cells by Annexin V-FITC/propidium iodide staining based flow cytometry (reference value: 95.78%); assay type: functional
K562 [17] = assay: Cell cycle arrest in human K562 cells assessed as total cell levels at S phase at IC50 after 72 hrs by propidium iodide staining based flow cytometry (reference value: 36.49%); assay type: functional
K562 [18] = assay: Induction of apoptosis in human K562 cells assessed as total necrotic cells by Annexin V-FITC/propidium iodide staining based flow cytometry (reference value: 0.23%); assay type: functional
K562 [19] = assay: Induction of apoptosis in human K562 cells assessed as total viable cells by Annexin V-FITC/propidium iodide staining based flow cytometry (reference value: 92.45%); assay type: functional
K562 [20] = assay: Cytotoxicity against human K562 cells assessed as reduction in cell viability after 72 hrs by MTT assay; assay type: functional, cell-based; settings: K562, 72 h
K562 [21] = assay: Induction of apoptosis in human K562 cells assessed as gated late apoptotic cells by Annexin V-FITC/propidium iodide staining based flow cytometry (reference value: 0.88%); assay type: functional

SMILES | Activity (K562 [1]) [%] | Activity (K562 [2]) [%] | IC50 (MCF7) [µM] | Activity (K562 [3]) [%] | Activity (K562 [4]) [%] | Activity (K562 [5]) [%] | Activity (K562 [6]) [%] | IC50 (MRC5) [µM] | IC50 (Raji) [µM] | IC50 (Jurkat) [µM] | Activity (K562 [7]) [%] | Activity (K562 [8]) [%] | Activity (K562 [9]) [%] | IC50 (HeLa) [µM] | IC50 (MDA-MB-231) [µM] | Activity (K562 [10]) | Activity (K562 [11]) [%] | IC50 (HL-60) [µM] | Activity (K562 [12]) [%] | Activity (K562 [13]) [%] | further results
O=C1C=C[C@@]2(C[C@H](OC(=O)/C=C/c3ccc([N+](=O)[O-])cc3)[C@@H](c3ccccc3)O2)O1 | 22.88 | 33.85 | 12.5 | 31.72 | 2.93 | 38.08 | 11.87 | > 100 | > 100 | 86.5 | 2.67 | 10.32 | 1.94 | 9.45 | > 100 | Active | 10.54 | 1.32 | 25.14 | 1.89 | Activity (K562 [14]): inactive; IC50 (A549): 56.2 µM; Activity (K562 [15]): 2.18%; Activity (K562 [16]): 84.01%; Activity (K562 [17]): 34.91%; Activity (K562 [18]): 1.64%; Activity (K562 [19]): 73.05%; IC50 (K562 [20]): 7.45 µM; Activity (K562 [21]): 2.23%
COc1ccc(/C=C/C(=O)O[C@H]2C[C@]3(C=CC(=O)O3)O[C@@H]2c2ccccc2)cc1 | 27.1 | 21.08 | 3.14 | 16.74 | 3.39 | 41.08 | 37.43 | > 100 | 89.7 | 58.1 | 2.67 | 27.83 | 2.17 | 3.34 | > 100 | Active | 37.78 | 8.67 | 34.45 | 0.27 | Activity (K562 [14]): inactive; IC50 (A549): 33.6 µM; Activity (K562 [15]): 3.86%; Activity (K562 [16]): 59.39%; Activity (K562 [17]): 32.71%; Activity (K562 [18]): 0.2%; Activity (K562 [19]): 44.16%; IC50 (K562 [20]): 2.12 µM; Activity (K562 [21]): 2.92%
O=C1C=C[C@]2(C[C@H](OC(=O)/C=C/c3ccc([N+](=O)[O-])cc3)[C@H](c3ccccc3)O2)O1 | 18.29 | 30.42 | 7.55 | 27.84 | 20.43 | 29.17 | 78.82 | > 100 | 11.8 | 10.2 | 18.7 | 15.89 | 0.78 | 11.5 | 4.48 | Active | 81.97 | 4.32 | 19.98 | 3.37 | Activity (K562 [14]): Active; IC50 (A549): 3.12 µM; Activity (K562 [15]): 0.64%; Activity (K562 [16]): 13.94%; Activity (K562 [17]): 27.16%; Activity (K562 [18]): 0.68%; Activity (K562 [19]): 2.81%; IC50 (K562 [20]): 14.3 µM; Activity (K562 [21]): 3.87%
O=C1C=C[C@]2(C[C@H](O)[C@H](c3ccccc3)O2)O1 | 51.44 | 15.18 | 11 | 11.56 | 1.09 | 17.17 | 3.35 | > 100 | 8.84 | 1.01 | 0.6 | 2.87 | 6.94 | 35.4 | 45.1 | Active | 7.78 | 6.11 | 66.56 | 1.25 | Activity (K562 [14]): Active; IC50 (A549): 35.2 µM; Activity (K562 [15]): 2.84%; Activity (K562 [16]): 87.3%; Activity (K562 [17]): 13.07%; Activity (K562 [18]): 1.07%; Activity (K562 [19]): 74.8%; IC50 (K562 [20]): 1.21 µM; Activity (K562 [21]): 8.1%
